Assay results: the RNAGym collection of RNA variant scans (doi:10.1126/science.aae0568)
Fewer inactive variants are shown than the library holds.

B1: tRNA (parent)
chain: GUUCCGUUGGCGUAAUGGUAACGCGUCUCCCUCCUAAGGAGAAGACUGCGGGUUCGAGUCCCGUACGGAACG

Variants of: B1
Assay: yeast fitness relative to wild type (ratio to wild type); higher = fitter; tRNA-Arg(CCU), competitive growth, 37 C, YPD
How it was run: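 Gene amplicons from the start population and from each of six end populations were read by 100-nucleotide paired-end sequencing. Those end populations came from pooled Saccharomyces cerevisiae strains carrying tRNA-Arg(CCU) gene variants at the native locus, competed in YPD at 37°C for 24 hours. Fitness relative to wild type was worked out from changes in genotype frequencies. Genotypes needed ≥ 100 starting reads, and estimates < 0.5 were set to 0.5.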

Variant	yeast fitness
GUUCCAUUGGCGUAAUGGUAACGCGUCUCCCUCCUAAGGAGAAGACUGGGGGUUCGAGUCCCGUACGGAACG [G6A C49G]	0.904
GUUCCAUUGGCGUAAUGGUAACGCGUCUCCCUCCUAAGGAGAAGACUGGGGGUUCGAGUCUCGUACGGGACG [G6A C49G C61U A69G]	≤ 0.5
GUUCCAUUGGCGUAAUGGUAACGCGUCUCCCUCCUAAGGAGAAGACUGUGGGUUCGCGUCCCGUCCGGACCG [G6A C49U A57C A65C A70C]	≤ 0.5
GUUCCAUUGGCGUAAUGGUAACGCGUCUCCCUCCUAAGGAGAAGACUGUGGGUUCGAGUCCCGUCCGGAACG [G6A C49U A65C]	0.701
GUUCCAUUGGCGUAAUGGUAACGCGUCUCCCUCCUAAGGAGAAGACUGUGGGUUCGAGUCCCGUUCGGAACG [G6A C49U A65U]	0.667
GUUCCAUUGGCGUAAUGGUAACGCGUCUCCCUCCUAAGGAGAAGACUGUGGGUUUGAGUCCCGUACGGAACG [G6A C49U C55U]	0.561
GUUCCAUUGGCGUAAUGGUAACGCGUCUCCCUCCUAAGGAGAAGACUGUGGGUUCGAGUCCCAUACGGAACG [G6A C49U G63A]	0.688
GUUCCAUUGGCGUAAUGGUAACGCGUCUCCCUCCUAAGGAGAAGACUGCGGGUUAGAGUCCCGUACGGAACG [G6A C55A]	0.587
GUUCCAUUGGCGUAAUGGUAACGCGUCUCCCUCCUAAGGAGAAGACUGCGGGUUAGAGUCCCGUACAGAACG [G6A C55A G67A]	0.534
GUUCCAUUGGCGUAAUGGUAACGCGUCUCCCUCCUAAGGAGAAGACUGCGGGUUGGAGUCCCGUACGGAACG [G6A C55G]	0.656
GUUCCAUUGGCGUAAUGGUAACGCGUCUCCCUCCUAAGGAGAAGACUGCGGGUUCGAGUGCCGUACGGAACG [G6A C60G]	0.601
GUUCCAUUGGCGUAAUGGUAACGCGUCUCCCUCCUAAGGAGAAGACUGCGGGUUCGAGUGCCGUACGGACCG [G6A C60G A70C]	0.531
GUUCCAUUGGCGUAAUGGUAACGCGUCUCCCUCCUAAGGAGAAGACUGCGGGUUCGAGUGCCGUACAGAACG [G6A C60G G67A]	0.53
GUUCCAUUGGCGUAAUGGUAACGCGUCUCCCUCCUAAGGAGAAGACUGCGGGUUCGAGUUCCGUACGGAACG [G6A C60U]	0.675
GUUCCAUUGGCGUAAUGGUAACGCGUCUCCCUCCUAAGGAGAAGACUGCGGGUUCGAGUCACGUACGGAACG [G6A C61A]	0.66
GUUCCAUUGGCGUAAUGGUAACGCGUCUCCCUCCUAAGGAGAAGACUGCGGGUUCGAGUCGCGUACGGACCG [G6A C61G A70C]	0.522
GUUCCAUUGGCGUAAUGGUAACGCGUCUCCCUCCUAAGGAGAAGACUGCGGGUUCGAGUCGCGUACCGAACG [G6A C61G G67C]	0.546
GUUCCAUUGGCGUAAUGGUAACGCGUCUCCCUCCUAAGGAGAAGACUGCGGGUUCGAGUCUCGUACGGAACG [G6A C61U]	0.902
GUUCCAUUGGCGUAAUGGUAACGCGUCUCCCUCCUAAGGAGAAGACUGCGGGUUCGAGUCUCGUACGGUACG [G6A C61U A69U]	0.632

Variant	yeast fitness
GUUCCAUUGGCGUAAUGGUAACGCGUCUCCCUCCUAAGGAGAAGACUGCGGGUUCGAGUCCGGUACGGAGCG [G6A C62G A70G]	≤ 0.5
GUUCCAUUGGCGUAAUGGUAACGCGUCUCCCUCCUAAGGAGAAGACUGCGGGUUCGAGUCCUGUACGGAACG [G6A C62U]	0.921
GUUCCAUUGGCGUAAUGGUAACGCGUCUCCCUCCUAAGGAGAAGACUGCGGGUUCGAGUCCUGUCCGGAACG [G6A C62U A65C]	0.763
GUUCCAUUGGCGUAAUGGUAACGCGUCUCCCUCCUAAGGAGAAGACUGCGGGUUCGAGUCCUGUACCGAACG [G6A C62U G67C]	≤ 0.5
GUUCCAUUGGCGUAAUGGUAACGCGUCUCCCUCCUAAGGAGAAGACUGCGGGUUCGAGUCCCGUAAGGAACG [G6A C66A]	0.879
GUUCCAUUGGCGUAAUGGUAACGCGUCUCCCUCCUAAGGAGAAGACUGCGGGUUCGAGUCCCGUAAGGCACG [G6A C66A A69C]	0.565
GUUCCAUUGGCGUAAUGGUAACGCGUCUCCCUCCUAAGGAGAAGACUGCGGGUUCGAGUCCCGUAGGGAACG [G6A C66G]	0.683
GUUCCAUUAGCGUUAUGGUAACGCGUCUCCCUCCUAAGGAGAAGACUGCGGGUUCGAGUCCCAUACGGAACG [G6A G9A A14U G63A]	0.747
GUUCCAUUAGCGUAAUGGUAUCGCGUCUCCGUCCUAAGGAGAAGACUGCGGGUUCGAGUCCCGUACGGAACG [G6A G9A A21U C31G]	≤ 0.5
GUUCCAUUAGGGUAAUGGUAACGGGUCUCCCACCUAAGGAGAAGACUGCGGCUUCGAGUCCCGUACGGAACG [G6A G9A C11G C24G U32A G52C]	≤ 0.5
GUUCCAUUCGCGUAAUGGUAACGCGUCUCCCUCCUAAGGAGAAGACUGCGGGUUCGAGUCCCGUACGGAACG [G6A G9C]	0.81
GUUCCAUUCGCGUAAUGGUACCGCGUCUCUCUCCUAAGGAGAAGACUGCGGGUUCGAGUCCCGUACGGAACG [G6A G9C A21C C30U]	≤ 0.5
GUUCCAUUCGCGUAAUGGUACCGCGUCUCUCUCCUAAGGAGAAGUCUGCGGGUUCGAGUCCCGUACGGAACG [G6A G9C A21C C30U A45U]	≤ 0.5
GUUCCAUUCGCGUAAUGGUAGCGCGUCUCCCUCCUAAGGAGAAGACUGCGGGUUCGAGUCCCGUACGGAACG [G6A G9C A21G]	0.537
GUUCCAUUCGCGUAAUGGUAACGCGUCUCCCUCCUAAGGAGUAGACUGCGGGUUCGAGUCCCGUACGGAACG [G6A G9C A42U]	≤ 0.5
GUUCCAUUCGGGUAAUGGUAACGCGUUUCCCUCUUAAGGAGAAGACUGCGGGUUCGAGUCCCGUACGAAACG [G6A G9C C11G C27U C34U G68A]	≤ 0.5
GUUCCAUUCGGGUAAUGGUAACGCGUCUCCCUCUUAAGGAGAAGACUGCGGGUUCGAGUCCCGUACGGAACG [G6A G9C C11G C34U]	≤ 0.5
GUUCCAUUCGGGUAAUGGUAACGCGUCUCCCUCUUAAGGAGAAGACUGCGGGUUCGGGUCCCGUACGGAACG [G6A G9C C11G C34U A57G]	0.54
GUUCCAUUCGGGUAAUGGUAACGCGUCUCCCUCUUAAGGAGAAGACUGCGGGUUCGAGUCCCGUACGAAACG [G6A G9C C11G C34U G68A]	0.574
